Test results taken from article PMC12166256 (Clinical Pharmacology and Therapeutics, 2025).

Columns and labels:
sTNFα = sTNFα (Homo sapiens, UniProt P01375); assay: sTNFα target occupancy, ex vivo zymosan stimulation of blood, ELISA; assay type: in vivo
Outline: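 Blood came from the 400 and 600 mg single-dose cohorts (pre-dose and 3 h post-dose) and all multiple-dose cohorts (pre-dose Day 1; pre-dose and 3 h Day 14). It was stimulated ex vivo with zymosan. ELISA measured total and compound-occupied TNFα to derive percent occupancy and percent change from baseline, summarised descriptively by group and time point.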

[1] = cited from earlier work
TNF = conditions: read-out: 50% inhibitory concentration [IC50], TNF inhibition; in vitro; cited from earlier work
[2] = MAD study: plasma and urine pharmacokinetics; assay type: in vivo, human
Outline: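 Healthy males got oral doses for 14 days: 100 mg once daily fasted, or 100, 200 or 300 mg twice daily fed. Plasma was drawn pre-dose and […] on Day 1, pre-dose and at 3 h on Days 4, 7 and 12, and up to 120 h after the final Day 14 morning dose. Urine was collected over 24 h at steady state. LC–MS/MS, LLOQ 2 ng/mL; non-compartmental analysis.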

[3] = MAD 24-hour urine Day 13, 100 mg BID fed
[4] = MAD 24-hour urine Day 13, 100 mg QD fasted
[5] = MAD 24-hour urine Day 13, 200 mg BID fed
[6] = MAD 24-hour urine Day 13, 300 mg BID fed
[7] = MAD Day 1 first dose, 100 mg BID fed
[8] = MAD Day 1 first dose, 100 mg QD fasted
[9] = MAD Day 1 first dose, 100 mg QD fasted, calculated by extrapolation
[10] = MAD Day 1 first dose, 200 mg BID fed
[11] = MAD Day 1 first dose, 300 mg BID fed

Chain of sTNFα (P01375 77-233 limits assumed): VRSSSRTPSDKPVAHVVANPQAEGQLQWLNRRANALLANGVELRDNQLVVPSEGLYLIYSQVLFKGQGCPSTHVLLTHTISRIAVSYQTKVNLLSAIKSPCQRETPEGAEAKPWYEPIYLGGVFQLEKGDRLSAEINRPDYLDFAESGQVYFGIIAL

## CN1C(=O)c2cccc(OC(F)F)c2[C@H]2C[C@@H]1c1nc3ccc(-c4cnc(C5(N)CCC5)nc4)cc3n12 [Balinatunfib]
sTNFα; MAD 100 mg BID, D14 0 h
  sTNFα occupancy, mean: 103.1%
  sTNFα occupancy, median: 104.0%
sTNFα; MAD 100 mg BID, D14 3 h
  sTNFα occupancy, mean: 104.9%
  sTNFα occupancy, median: 105.3%
sTNFα; MAD 100 mg QD, D14 0 h
  sTNFα occupancy, mean: 95.0%
  sTNFα occupancy, median: 96.8%
sTNFα; MAD 100 mg QD, D14 3 h
  sTNFα occupancy, mean: 97.2%
  sTNFα occupancy, median: 98.4%
sTNFα; MAD 200 mg BID, D14 0 h
  sTNFα occupancy, mean: 101.1%
  sTNFα occupancy, median: 101.8%
sTNFα; MAD 200 mg BID, D14 3 h
  sTNFα occupancy, mean: 105.2%
  sTNFα occupancy, median: 106.6%
sTNFα; MAD 300 mg BID, D14 0 h
  sTNFα occupancy, mean: 101.3%
  sTNFα occupancy, median: 101.8%
sTNFα; MAD 300 mg BID, D14 3 h
  sTNFα occupancy, mean: 99.8%
  sTNFα occupancy, median: 102.8%
sTNFα; SAD 400 mg and 600 mg cohorts, 3 hours after dosing
  sTNFα target occupancy: ~ 100%
sTNFα; SAD 400 mg, D1 3 h
  sTNFα occupancy, mean: 102.2%
  sTNFα occupancy, median: 105.3%
sTNFα; SAD 600 mg, D1 3 h
  sTNFα occupancy, mean: 109.3%
  sTNFα occupancy, median: 109.2%
[1]; across animal species
  bioavailability: moderate to high
[1]; preclinical studies
  fraction unbound: high
  tissue distribution: high
TNF
  IC50: 35 nM
[2]; BID dosing, fed
  time to steady state (90% CI): 5.45 (5.36–5.92) days
[2]; [3]
  Fe0-24 (fraction of dose excreted unchanged in urine), mean ± SD: 9.41 ± 4.66%
  Fe0-24, geometric mean: (8.18) [50] %
[2]; [4]
  Fe0-24 (fraction of dose excreted unchanged in urine), mean ± SD: 9.07 ± 1.85%
  Fe0-24, geometric mean: (8.91) [20] %
[2]; [5]
  Fe0-24 (fraction of dose excreted unchanged in urine), mean ± SD: 11.9 ± 3.54%
  Fe0-24, geometric mean: (11.4) [30] %
[2]; [6]
  Fe0-24 (fraction of dose excreted unchanged in urine), mean ± SD: 15.6 ± 4.40%
  Fe0-24, geometric mean: (15.0) [28] %
[2]; [7]
  AUC0-12, geometric mean: (324) [53] ng·h/mL
  AUC0-12, mean ± SD: 364 ± 194 ng·h/mL
  C av, geometric mean: (27.0) [53] ng/mL
  C av, mean ± SD: 30.4 ± 16.2 ng/mL
  C max, geometric mean: (38.1) [50] ng/mL
  C max, mean ± SD: 42.6 ± 21.2 ng/mL
  t max, median (min, max): 6.00 (2.00, 8.00) h
[2]; [8]
  AUC0-12, geometric mean: (527) [35] ng·h/mL
  AUC0-12, mean ± SD: 559 ± 194 ng·h/mL
  C av, geometric mean: (28.1) [32] ng/mL
  C av, mean ± SD: 29.5 ± 9.33 ng/mL
  C max, geometric mean: (83.1) [38] ng/mL
  C max, mean ± SD: 88.6 ± 34.0 ng/mL
  t max, median (min, max): 3.00 (3.00, 3.00) h
[2]; [9]
  AUC0-24, geometric mean: 674 ng·h/mL
  AUC0-24, mean ± SD: 708 ± 224 ng·h/mL
[2]; [10]
  AUC0-12, geometric mean: (1,080) [31] ng·h/mL
  AUC0-12, mean ± SD: 1,130 ± 354 ng·h/mL
  C av, geometric mean: (90.3) [31] ng/mL
  C av, mean ± SD: 94.5 ± 29.5 ng/mL
  C max, geometric mean: (132) [32] ng/mL
  C max, mean ± SD: 139 ± 43.9 ng/mL
  t max, median (min, max): 5.00 (2.00, 6.00) h
[2]; [11]
  AUC0-12, geometric mean: (2,180) [32] ng·h/mL
  AUC0-12, mean ± SD: 2,280 ± 725 ng·h/mL
  C av, geometric mean: (182) [32] ng/mL
  C av, mean ± SD: 190 ± 60.4 ng/mL
  C max, geometric mean: (268) [31] ng/mL
  C max, mean ± SD: 278 ± 85.4 ng/mL
  t max, median (min, max): 4.00 (3.00, 6.00) h
[2]; MAD Day 14, 100 mg BID fed
  AUC0-tau, geometric mean: (1,690) [48] ng·h/mL
  AUC0-tau, mean ± SD: 1,860 ± 892 ng·h/mL
  C av, geometric mean: (141) [48] ng/mL
  C av, mean ± SD: 155 ± 74.4 ng/mL
  C max, geometric mean: (173) [46] ng/mL
  C max, mean ± SD: 189 ± 86.3 ng/mL
  C trough, geometric mean: (122) [52] ng/mL
  C trough, mean ± SD: 136 ± 70.8 ng/mL
  CLss/F, geometric mean: (59.1) [44] L/h
  CLss/F, mean ± SD: 64.6 ± 28.2 L/h
